From ChEMBL document CHEMBL1145100, “Structure-activity relationship of imidazo[1,2-a]pyridines as ligands for detecting beta-amyloid plaques in the brain” (J Med Chem, 2003)

Biological target: Amyloid-beta precursor protein (Homo sapiens, UniProt P05067)
Experiment: Inhibition constant against [125I]-7 (TZDM) binding to Amyloid beta 1-40 aggregates
Outline: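 Abeta40 peptide aggregated at 0.5 mg/mL in pH 7.4 buffer (10 mM sodium phosphate, 1 mM EDTA), 37 °C for 36-42 h with shaking. Competition in 1 mL of 40% EtOH: fibrils 10-50 nM final, radiotracer 0.05 nM, inhibitors 10^-5 to 10^-10 M. Nonspecific binding with 2 µM thioflavin-T. Incubated 3 h at room temperature, then GF/B filtration with 10% ethanol washes and gamma counting. Ki from nonlinear regression.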

Chain of Amyloid-beta precursor protein (P05067 whole entry): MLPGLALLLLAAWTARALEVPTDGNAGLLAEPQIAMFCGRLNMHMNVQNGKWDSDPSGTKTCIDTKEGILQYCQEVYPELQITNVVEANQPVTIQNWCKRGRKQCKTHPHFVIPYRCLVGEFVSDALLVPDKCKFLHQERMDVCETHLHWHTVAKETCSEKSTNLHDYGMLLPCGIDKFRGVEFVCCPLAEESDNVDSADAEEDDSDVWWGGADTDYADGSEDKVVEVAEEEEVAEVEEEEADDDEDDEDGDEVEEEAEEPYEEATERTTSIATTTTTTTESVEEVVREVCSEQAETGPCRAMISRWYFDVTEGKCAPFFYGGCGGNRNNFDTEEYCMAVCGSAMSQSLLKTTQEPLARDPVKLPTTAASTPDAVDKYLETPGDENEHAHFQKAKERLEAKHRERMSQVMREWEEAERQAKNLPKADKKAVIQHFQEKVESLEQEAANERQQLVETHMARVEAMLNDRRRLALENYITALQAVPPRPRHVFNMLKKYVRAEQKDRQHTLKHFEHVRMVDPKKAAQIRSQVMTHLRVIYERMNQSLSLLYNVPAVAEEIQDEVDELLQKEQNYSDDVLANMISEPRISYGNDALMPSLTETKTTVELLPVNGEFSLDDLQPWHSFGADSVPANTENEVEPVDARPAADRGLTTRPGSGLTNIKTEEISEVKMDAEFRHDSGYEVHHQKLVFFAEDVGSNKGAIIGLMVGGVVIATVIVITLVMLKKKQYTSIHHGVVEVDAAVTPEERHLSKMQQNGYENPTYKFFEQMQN

Ki: > 2000 nM
SMILES: CN(C)c1ccc(-c2nc3ccccn3c2I)cc1
